Results collected from several papers.
Compare with care: the assays were run in different laboratories.
Target: TGF-beta receptor type-1 (TGFBR1, Homo sapiens, UniProt P36897)
Sequence (P36897 1-503, as in one of the studies): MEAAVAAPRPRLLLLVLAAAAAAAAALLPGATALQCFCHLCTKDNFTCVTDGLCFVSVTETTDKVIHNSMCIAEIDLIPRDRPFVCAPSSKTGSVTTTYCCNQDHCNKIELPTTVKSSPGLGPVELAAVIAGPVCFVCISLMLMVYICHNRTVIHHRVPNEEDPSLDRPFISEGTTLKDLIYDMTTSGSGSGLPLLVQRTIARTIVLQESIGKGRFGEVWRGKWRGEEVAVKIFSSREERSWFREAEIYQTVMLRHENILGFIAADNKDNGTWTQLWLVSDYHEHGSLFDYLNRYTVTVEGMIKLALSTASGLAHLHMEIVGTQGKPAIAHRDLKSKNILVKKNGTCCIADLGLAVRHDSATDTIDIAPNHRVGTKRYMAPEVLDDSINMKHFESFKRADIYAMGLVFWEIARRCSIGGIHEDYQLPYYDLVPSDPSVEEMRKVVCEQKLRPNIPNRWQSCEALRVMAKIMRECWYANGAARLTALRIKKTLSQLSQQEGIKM

Compound | assay | setting | remaining binding [%]
COc1ncc2cc3ccccc3nc2c1C#N | cell-free assay, competition with immobilised ligand | 5 µM | 92
COc1cnc(Nc2cccc(S(N)(=O)=O)c2)nc1N1CCN(c2ccccc2)CC1 | binding, competition with immobilised ligand | 1 µM | 100
C[C@@H]1CCN(c2nccc(-c3cnn4ncccc34)n2)C1 | binding | 1 µM | 98
COCCOc1nc(-c2ccc(Cl)nc2)nc2c1CN(C(=O)c1ncn3ccccc13)CC2 | cell-free assay, competition with immobilised ligand | 0.1 µM | 100
C[C@@H]1CN(c2ccc3ncc(-c4ccc5[nH]nc(C6CC6)c5c4)n3n2)C[C@H](C)O1 | binding, competition with immobilised ligand | 0.5 µM | 100
CN(C)c1nccc(-c2cnc3ncccn23)n1 | binding | 1 µM | 82
Cc1c(C(=O)O)cc(-c2ccc(C3CCNCC3)cc2)c2ccc(-c3ccc(C(F)(F)F)cc3)cc12 | cell-free assay, competition with immobilised ligand | 1 µM | 89
F[C@@H]1CCN(c2nccc(-c3cnn4ncccc34)n2)C1 | binding | 1 µM | 100
CC(C)(C)c1ccc(-c2nc(CBr)nn2-c2cccc(O)c2)cc1 | cell-free assay, competition with immobilised ligand | 10 µM | 90
c1cnn2ncc(-c3ccnc(N4CCC45COC5)n3)c2c1 | binding | 1 µM | 78
COc1ccc2c(c1)O[C@H](c1ccc(OC)c(OC)c1)C[C@@H]2NC(=O)C1(c2ccc3c(c2)OC(F)(F)O3)CC1 | cell-free assay, competition with immobilised ligand | 1 µM | 100
O=C(c1ccc(Nc2ncc(Cl)c(-c3ccc(Cl)s3)n2)cc1)N1CCC(N2CCCC2)CC1 | binding, competition with immobilised ligand | 1 µM | 55
CCOCCn1cc(C(=O)Nc2ccc(-n3nc(-c4cccnc4)cc3C(F)(F)F)cn2)ccc1=O | cell-free assay, competition with immobilised ligand | 1 µM | 100
O=C(NCCCN1CCOCC1)c1ccc(Nc2nccc(-c3cc4ccccc4s3)n2)cc1 | binding, competition with immobilised ligand | 1 µM | 58
Cc1nc(Cc2cccc(C(F)(F)F)c2)sc1-c1ccc(C(N)=O)nc1 | cell-free assay, competition with immobilised ligand | 1 µM | 90
O=C(Nc1c[nH]nc1C(=O)NC1CCNCC1)c1cc(F)cc(F)c1 | binding, competition with immobilised ligand | 1 µM | 100
